Laboratory results from ChEMBL document CHEMBL5325402, “Exploration of novel hexahydropyrrolo[1,2-e]imidazol-1-one derivatives as antiviral agents against ZIKV and USUV” (Eur J Med Chem, 2023).
≈ marks a conversion by molar mass, not a printed value. Calls of active or inactive are those of the source. The calls are words filed in the database; no cut-off is given here.

Legend:
[1] = Solubility in i-propanol at 25 degreeC; type: physicochemical
[2] = Aqueous solubility in deionized water containing 1.38% DMSO; type: physicochemical
Zika virus [3] = test: Antiviral activity against ZIKV MR766 infected in African green monkey Vero cells assessed as viral growth inhibition at 11 to 100 uM pretreated with virus for 1 hr followed by infection of cells with compound treated-virus for 30 hrs by focus reduction assay relative to control; type: functional; details: dose 11-100 µM, time 31 hrs
Method in brief: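 Virus (MOI 0.02) preincubated with compound 1 h at 37 °C, then mixture put on Vero cells (1.2 × 10^4/well, seeded the day before) in DMEM with 2% FBS for 30 h (ZIKV) or 20 h (USUV) at 37 °C. Fixed in cold acetone-methanol, foci immunostained with anti-flavivirus E 4G2 antibody and counted. % infection is relative to DMSO-treated wells. Screen used 100, 33 and 11 μM.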

Usutu virus [4] = test: Antiviral activity against USUV 3345 isolate Arb276 infected in African green monkey Vero cells assessed as reduction in viral replication pretreated with virus for 1 hr followed by infection of cells with compound treated-virus for 20 hrs by focus reduction assay; type: functional, organism-based; details: Usutu virus, 3345, Vero; for EC90: time 21 hrs
Zika virus [5] = test: Antiviral activity against ZIKV MR766 infected in human A549 cells assessed as reduction in viral replication pretreated with virus for 1 hr followed by infection of cells with compound treated-virus for 30 hrs by focus reduction assay; type: functional, organism-based; details: for EC90: time 31 hrs
Method in brief: (§1)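 Dose-response: serial dilutions (100 to 0.13 μM) preincubated 1 h at 37 °C with virus (MOI 0.02), then added to cells for 20 h (USUV) or 30 h (ZIKV) in 2% FBS DMEM. Cells per well: Vero 1.2 × 10^4, A549 1.3 × 10^4, Huh7 1.6 × 10^4. Foci immunostained and counted. EC50/EC90 fitted by variable-slope sigmoidal curve, mean of three independent experiments.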

Zika virus [6] = test: Antiviral activity against ZIKV MR766 infected in human Huh-7 cells assessed as reduction in viral replication pretreated with virus for 1 hr followed by infection of cells with compound treated-virus for 30 hrs by focus reduction assay; type: functional, organism-based; details: for EC50: MR766, Huh-7; for EC90: MR766, Huh-7, time 31 hrs; method in brief: as §1
[7] = Cytotoxicity against African green monkey Vero cells infected with ZIKV MR766 pretreated with virus for 1 hr followed by infection of cells with compound treated-virus for 30 hrs by MTS assay; type: toxicity, cell-based; details: chlorocebus sabaeus
Method in brief: (§2)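 MTS viability assay. Cells were treated under the same conditions as the antiviral assays. Absorbance was expressed as % of medium-only cells, and CC50 was derived from the curve. Seeding densities were 1.2 × 10^4/well for Vero, 1.3 × 10^4/well for A549 and 1.6 × 10^4/well for Huh7. DMEM with 2% FBS.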

[8] = Cytotoxicity against human A549 cells infected with ZIKV MR766 pretreated with virus for 1 hr followed by infection of cells with compound treated-virus for 30 hrs by MTS assay; type: toxicity, cell-based; method in brief: as §2
[9] = Cytotoxicity against human Huh-7 cells infected with USUV 3345 isolate Arb276 pretreated with virus for 1 hr followed by infection of cells with compound treated-virus for 20 hrs by MTS assay; type: toxicity, cell-based; method in brief: as §2
[10] = Cytotoxicity against human Huh-7 cells infected with ZIKV MR766 pretreated with virus for 1 hr followed by infection of cells with compound treated-virus for 30 hrs by MTS assay; type: toxicity, cell-based; method in brief: as §2
[11] = Selectivity index, ratio of CC50 for African green monkey Vero cells infected with ZIKV MR766 to EC50 for ZIKV MR766 infected in African green monkey Vero cells; type: toxicity, cell-based; details: read-out: Ratio CC50/EC50
[12] = Selectivity index, ratio of CC50 for African green monkey Vero cells infected with USUV 3345 isolate Arb276 to EC50 for USUV 3345 isolate Arb276 infected in African green monkey Vero cells; type: toxicity, cell-based; details: read-out: Ratio CC50/EC50
Zika virus [13] = test: Antiviral activity against ZIKV MR766 infected in African green monkey Vero cells assessed as titer reduction in viral progeny production at 15 uM treated for 2 hrs followed by virus removal and subsequent addition of medium containing compound measured after 48 hrs by plaque reduction assay; type: functional, organism-based; details: time 50.0 hrs
Method in brief: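 Vero cells seeded 6.5 × 10^4/well, exposed in duplicate for 2 h at 37 °C to virus (MOI 0.1) mixed with compound at 5 or 15 μM. After three washes, medium containing compound was added for 48 h. Supernatants were clarified and titred on Vero by focus reduction (USUV, FFU/ml) or plaque assay (ZIKV, PFU/ml). DMSO-matched infected controls; mean of three experiments.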

Zika virus [14] = test: Antiviral activity against ZIKV MR766 infected in African green monkey Vero cells assessed as viral growth inhibition at 0.13 to 100 uM pretreated with cells 24 hrs prior to viral infection by time of addition assay; type: functional, organism-based; details: dose 0.13-100 µM
Method in brief: (§3)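 Time-of-addition assay in Vero. Serial dilutions (100 to 0.13 μM) were added to cells 24 h or 2 h before infection, during the 2 h infection, or post-infection for 24 h (USUV) or 30 h (ZIKV). Cells were fixed in cold acetone-methanol (50:50) and infected cells detected by indirect immunostaining. EC50/EC90 came from variable-slope sigmoidal fits; mean of three independent experiments.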

Usutu virus [15] = test: Antiviral activity against USUV 3345 isolate Arb276 infected in African green monkey Vero cells assessed as viral growth inhibition at 0.13 to 100 uM pretreated with cells 24 hrs prior to viral infection by time of addition assay; type: functional, organism-based; details: dose 0.13-100 µM; method in brief: as §3
Usutu virus [16] = test: Antiviral activity against USUV 3345 isolate Arb276 infected in African green monkey Vero cells assessed as viral growth inhibition at 0.13 to 100 uM treated immediately after viral infection for 24 hrs by time of addition assay; type: functional, organism-based; details: dose 0.13-100 µM; method in brief: as §3
Zika virus [17] = test: Antiviral activity against ZIKV MR766 infected in African green monkey Vero cells assessed as viral growth inhibition at 0.13 to 100 uM pretreated with cells 2 hrs prior to viral infection by time of addition assay; type: functional, organism-based; details: dose 0.13-100 µM; method in brief: as §3
Usutu virus [18] = test: Antiviral activity against USUV 3345 isolate Arb276 infected in African green monkey Vero cells assessed as viral growth inhibition at 0.13 to 100 uM pretreated with cells 2 hrs prior to viral infection by time of addition assay; type: functional, organism-based; details: dose 0.13-100 µM; method in brief: as §3
Zika virus [19] = test: Antiviral activity against ZIKV MR766 infected in African green monkey Vero cells assessed as viral growth inhibition at 0.13 to 100 uM treated immediately after viral infection for 2 hrs by time of addition assay; type: functional, organism-based; details: dose 0.13-100 µM, in the assay text read “during viral infection” for “immediately after viral infection”; method in brief: as §3
Usutu virus [20] = test: Antiviral activity against USUV 3345 isolate Arb276 infected in African green monkey Vero cells assessed as viral growth inhibition at 0.13 to 100 uM treated immediately after viral infection for 2 hrs by time of addition assay; type: functional, organism-based; details: dose 0.13-100 µM, in the assay text read “during viral infection” for “immediately after viral infection”; method in brief: as §3
[21] = Selectivity ratio of EC50 for antiviral activity against ZIKV MR766 infected in African green monkey Vero cells pretreated with cells 24 hrs prior to viral infection to EC50 for antiviral activity against ZIKV MR766 infected in African green monkey Vero cells treated immediately after viral infection for 30 hrs; type: functional, Zika virus
Method in brief: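 Time of addition: serial dilutions (100 to 0.13 μM) put on cells either 24 h before infection or after infection for 30 h (ZIKV). Infected cells fixed in acetone-methanol and immunostained. EC50 computed for each treatment condition by sigmoidal fit; the ratio compares the two EC50s.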

SMILES | solubility [1] | solubility [2] | inhibition (INH) (Zika virus [3]) | EC50 (Usutu virus [4]) | EC90 (Usutu virus [4]) | EC50 (Zika virus [5]) | EC90 (Zika virus [5]) | EC50 (Zika virus [6]) | EC90 (Zika virus [6]) | CC50 at 31 h [7] | CC50 at 31 h [8] | CC50 at 21 h [9] | CC50 at 31 h [10] | selectivity ratio [11] | selectivity ratio [12] | Activity (Zika virus [13]) | Activity (Zika virus [14]) | Activity (Usutu virus [15]) | Activity (Usutu virus [16]) | Activity (Zika virus [17]) | other results
O=C1[C@@H]2CCCN2[C@@H](c2ccc([C@H]3C[C@@H](O)[C@@H](CO)O3)cc2)N1c1ccc([N+](=O)[O-])cc1 | 7320 µg/mL (≈ 16.7 mM) | > 947 µg/mL | 100% | 2.53 µM | 3.89 µM | 3.95 µM | 10.9 µM | 2.26 µM | 4.26 µM | > 500 µM | > 500 µM | > 500 µM | > 500 µM | > 63 | > 198 | Active | Active | Active | Active | inactive | Activity (Usutu virus [18]): inactive; Activity (Zika virus [19]): inactive; Activity (Usutu virus [20]): inactive; Ratio EC50 [21]: 5
O=C1C[C@H](c2ccc([C@H]3N(c4ccc([N+](=O)[O-])cc4)C(=O)[C@@H]4CCCN43)cc2)O[C@@H]1CO | 8570 µg/mL (≈ 19.6 mM) | > 897 µg/mL | 100% | 2.76 µM | 4.34 µM | 3.8 µM | 10.2 µM | 2.36 µM | 4.19 µM | > 500 µM | > 500 µM | > 500 µM | > 500 µM | > 51 | > 181 | Active | Active | Active | Active | inactive | Activity (Usutu virus [18]): inactive; Activity (Zika virus [19]): inactive; Activity (Usutu virus [20]): inactive; Ratio EC50 [21]: 5
